Compound activity (PubChem BioAssay)
T cruzi inh: blocks replication of Trypanosoma cruzi; T. cruzi beta-gal in NIH3T3, luminescence, 90 h; inhibition, % (concentration not given with the values); 300,000 tested, 1.4% active; AID 1885;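 active = mean inhibition across valid replicates above about 55%, limit read from the data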;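 also: signal also drops with host cell toxicity which is not excluded here; 0% = plate median of DMSO wells and 100% = zero luminescence signal; higher percent means less beta-gal luminescence so fewer parasites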
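Assay system: NIH/3T3 host cells with β-galactosidase reporter T. cruzi; input: 5,000 host fibroblasts per well; compound: single 50 nL compound addition per well in DMSO; timing: ≥90 h infection period, 3 h prior cell attachment; measured by: GalScreen β-gal luminescence, detergent lysis, 60 min; evaluation: percent inhibition of parasite-derived β-gal signal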
NRP1-CendR mod: NRP-1/CendR interaction modulation; 360,000 tested, 0.85% active; inhibition, % at 25 µM; FAM-RPARPAR peptide binding to NRP-1, fluorescence polarization; AID 602438; O14786;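 active = inhibition or corrected inhibition above about 18%, plus a signal ratio from 0.5 to 1.5, limit read from the data, passing the limit was not always enough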
Target sequence (O14786 whole entry, looked up): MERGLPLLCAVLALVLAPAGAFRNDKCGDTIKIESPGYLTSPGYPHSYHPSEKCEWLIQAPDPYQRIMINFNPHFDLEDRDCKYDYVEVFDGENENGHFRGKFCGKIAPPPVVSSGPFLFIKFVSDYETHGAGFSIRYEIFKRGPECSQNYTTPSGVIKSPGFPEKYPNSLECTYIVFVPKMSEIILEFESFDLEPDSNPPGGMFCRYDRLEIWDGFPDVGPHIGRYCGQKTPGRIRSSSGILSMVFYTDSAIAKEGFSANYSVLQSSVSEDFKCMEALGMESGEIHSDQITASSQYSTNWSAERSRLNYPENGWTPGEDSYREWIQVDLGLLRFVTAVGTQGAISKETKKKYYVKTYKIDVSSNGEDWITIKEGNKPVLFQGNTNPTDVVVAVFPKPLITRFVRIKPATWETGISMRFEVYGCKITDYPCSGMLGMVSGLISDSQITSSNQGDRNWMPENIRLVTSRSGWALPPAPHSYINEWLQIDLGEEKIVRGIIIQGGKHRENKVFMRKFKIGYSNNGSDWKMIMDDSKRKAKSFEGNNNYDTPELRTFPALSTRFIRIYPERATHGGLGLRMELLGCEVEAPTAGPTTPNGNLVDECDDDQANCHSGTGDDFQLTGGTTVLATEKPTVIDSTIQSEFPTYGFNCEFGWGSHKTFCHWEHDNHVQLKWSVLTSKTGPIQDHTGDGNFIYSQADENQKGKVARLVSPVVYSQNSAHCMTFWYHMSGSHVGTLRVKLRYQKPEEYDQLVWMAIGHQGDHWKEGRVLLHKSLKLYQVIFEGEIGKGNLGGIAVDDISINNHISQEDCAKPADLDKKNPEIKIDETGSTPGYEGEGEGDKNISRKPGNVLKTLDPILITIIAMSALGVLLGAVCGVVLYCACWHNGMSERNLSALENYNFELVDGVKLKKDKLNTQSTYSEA
V-ATPase pHluor: regulators of yeast V-ATPase proton transport; S. cerevisiae, pHLuorin cytosolic pH fluorescence; response, % at 10 µM; 350,000 tested, 0.37% active; AID 504577; in the data active = response mostly above about 7.3%, no sharp cut-off; inactive = mostly below about 5.4%; also: actives read high
CR mimetic SO: lowers age-related superoxide in aged yeast cells; S. cerevisiae aged cells, superoxide DHE fluorescence; stronger effect = lower value; superoxide response (% of plate mean), % at 10 µM; 330,000 tested, 0.18% active; AID 2690;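 active = superoxide response under a set limit, about three screen SD below normal, cut at about 65% in these data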;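 also: yeast aged for seven days with compound at 30 °C before DHE staining; 100% = average MFI of all compound-treated wells on the plate with controls excluded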
HIF activator: HIF pathway transcriptional activation | U2OS HRE-luciferase reporter, luminescence; normalized: DMSO 0%, desferrioxamine 100% | 300,000 tested, 0.32% active | activation, % at 7.5 µM (by protocol);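 active = mean activation of at least 10% of the iron chelator positive control signal, with at least half of replicates also reaching 10%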
AI-2 QS mod: modulates the Vibrio harveyi AI-2 quorum sensing system | 300,000 tested, 0.4% active | activity change, % at 7.5 µM | Vibrio harveyi JMH597 AI-2 luminescence/OD600 ratio, 9 h; stronger effect = lower value; strain lacks LuxN and CqsS sensors; 0 = neutral-control median; in the data active = activity change below about -75%, passing the limit was not always enough;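 also: luminescence divided by OD600 gain over 9 h not by final OD600 alone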
CR mimetic CP: confirmation of caloric restriction mimetics inhibiting yeast age-related superoxide. shares compounds with CR mimetic SO. S. cerevisiae aging, superoxide DHE fluorescence; stronger effect = lower value. superoxide response (% of plate), % at 10 µM. 850 tested, 1% active. AID 434994;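 active = superoxide signal below 65% of the plate average of sample wells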;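 also: cells aged with compound for 7 days at 30 degrees C before staining; 100% equals mean DHE fluorescence of all compound wells on the plate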
DHE counter: DHE fluorescence interference, counter-screen artifact; 850 tested, under 10 active; S. cerevisiae BY4741, flow cytometry; stronger effect = lower value; fluorescence response, % at 10 µM; shares compounds with CR mimetic SO;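 active = fluorescence response below 15%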;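 also: percent of the mean fluorescence averaged over all compound wells on the plate; lower means stronger quenching of DHE signal or ROS scavenging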
Numbers without * were called inactive; ? = inconclusive; . = no result given. Hits are enriched below; roughly 3% of the tested compounds scored in any of these assays.

SMILES	T cruzi inh	NRP1-CendR mod	V-ATPase pHluor	CR mimetic SO	HIF activator	AI-2 QS mod	CR mimetic CP	DHE counter
CC(C)c1ccc(N=c2c([N+](=O)[O-])nn(-c3ccc4c(c3)OCCO4)n2O)cc1	53	8	2	90	0	29	.	.
COc1ccc(C(=O)/C(C#N)=N/Nc2ccc([N+](=O)[O-])cc2)cc1	-11	-29	1	118	-2	10	.	.
CCSc1nnc(C)c(=O)n1COC(=O)c1ccc(S(=O)(=O)N2CCCC2)cc1	-6	13	0	51*	0	42	105	102
COc1ccc2nc3ccccc3nc2c1NC(=O)c1ccccc1Cl	3	132	-1	53*	0	8	80	93
CC(C)Cn1nnc2c(=O)oc3ccccc3c21	-1	7	-3	126	0	18	.	.
CC1(C(=O)NS(=O)(=O)c2ccc(F)cc2F)CCN1C(=O)CC(c1ccccc1)c1ccccc1 (centres undefined)	.	-2	.	.	.	.	.	.
O=C(CNC(=O)C(c1ccccc1)c1ccccc1)OCc1ccccc1	9	6	-2	95	0	19	.	.
Cc1ccccc1Sc1ccc(N)cn1	10	-186	-2	98	0	22	.	.
CCNC(=S)NNC(=O)c1csc2c1CCCC2	-6	7	2	58*	0	-2	88	103
COc1ccc(-c2nc3c4c(ncn3n2)-c2ccccc2CC42CCCC2)cc1	7	12	-2	64*	2	26	107	99
NC(=NC(=O)c1ccc(OC(F)(F)F)cc1)c1ccc(C(F)(F)F)cn1	-3	0	5	62*	-1	20	108	120
CCN(CC)C(=O)Cn1cc(S(=O)(=O)CC(=O)NCCc2ccccc2)c2ccccc21	8	10	-1	95	0	18	.	.
COc1cccc(NC(=O)CN2CCN(CC(=O)Nc3ccc(F)cc3)CC2)c1	6	-8	6	61*	-9	23	113	105
CC(C)(C)c1ccc(COC(=O)Nc2ccc(F)cc2)cc1	5	-6	-1	94	1	-51	.	.
CCN(CC)S(=O)(=O)c1cc(OC)c(Cl)cc1Cl	22	7	0	58*	-1	13	98	101
CC(=O)NC(c1ccc(N(C)C)cc1)c1cc(Cl)c2cccnc2c1O (centres undefined)	.	-8	.	.	.	.	.	.
Cc1cc(N2CCN(C)CC2)nc2ccc(NC(=S)N3CCN(c4ccc(F)cc4)CC3)cc12	49	-4	0	103	0	41	.	.
O=C(CN1CCN(c2ccccn2)CC1)Nc1cccc(Br)c1	11	2	-2	102	-23	14	92	102
CC(=O)OCCN(Cc1ccccc1)Cc1ccc2c(c1)OCO2	-11	-3	0	64*	0	18	116	111
O=c1c2ccc(Cl)cc2nc(-c2cccc(C(F)(F)F)c2)n1O	-8	10	11*	65*	1	-69	88	89
CCn1c2ccccc2c2cc(NC(C)=O)ccc21	-1	1	4	111	0	18	107	105
CCOc1cccc(-c2nnc(SCC(=O)Nc3cccc(OC)c3)n2N)c1	-14	0	7	.	0	16	104	100
COc1cccc(NC(=O)c2nc(SC)ncc2Cl)c1	0	-3	0	106	0	13	116	123
O=C(Nc1cccc(S(=O)(=O)N2CCCC2)c1)[C@@H]1O[C@H](CO)[C@H](O)[C@H](O)[C@H]1O	.	-5	.	.	.	.	.	.
O=C(Cn1nc(Br)nc1Br)c1ccccc1	-7	-4	0	57*	0	6	102	101
SMILES	T cruzi inh	NRP1-CendR mod	V-ATPase pHluor	CR mimetic SO	HIF activator	AI-2 QS mod	CR mimetic CP	DHE counter
N#CC(c1nc2ccccc2nc1N1CCCC1)S(=O)(=O)c1ccccc1 (centres undefined)	-7	-47	10	63*	0	28	101	106
CCCN1CCC(=O)N(CCSc2ccc(C)cc2)CC1	9	14	8	.	2	-5	.	.
Cc1nnc(SCC(=O)Nc2cc(C(F)(F)F)ccc2N2CCOCC2)o1	-5	7	-3	91	-1	40	.	.
Clc1ccccc1CNCc1ccncc1	21	1	-2	114	0	14	.	.
Cc1ccccc1Cn1cc(NC(=O)c2noc3c2CC(C(C)(C)C)CC3)cn1 (centres undefined)	52	-6	-2	65*	-1	10	121	99
CCSc1ncc(Cl)c(C(=O)Nc2ccc(S(N)(=O)=O)cc2)n1	?	1	4	63*	-34	22	102	102
C=CCn1c(SCC(=O)Nc2ccc3c(c2)OCCO3)nnc1-c1ccco1	0	3	2	92	-1	3	104	102
O=C(NCC1CCCO1)c1ccc(Br)s1 (centres undefined)	-1	13	4	101	1	22	.	.
CC(=O)Nc1ccc(NC(=O)CN2CCN(c3ccccn3)CC2)cc1	-17	-1	-2	53*	-31	17	101	94
CCOc1ccccc1N1C(=O)c2ccc(C(=O)Nc3cccnc3)cc2C1=O	-4	-2	-3	100	0	9	.	.
O=C(CSc1nnc(CNc2ccc(F)cc2)n1Cc1ccco1)N1CCOCC1	-9	3	5	94	0	27	.	.
CC(C)Cn1c2ccccc2c2cc(C(=O)O)ccc21	-16	-4	-1	121	0	18	110	91
Nc1ncnc2c1ncn2[C@@H]1O[C@H](C(=O)Nc2cc(C(F)(F)F)cc(C(F)(F)F)c2)[C@@H](O)[C@H]1O	.	19	.	.	.	.	.	.
C=C1CN(CC(=O)OC)S(=O)(=O)c2ccccc21	-12	11	-2	102	0	41	.	.
COc1ccc(-n2ncc3c(NCC(C)C)ncnc32)cc1	-1	5	3	78	0	16	117	106
COc1cc2ccccc2c2c1CCCC2=O	4	3	-3	108	0	29	.	.
COCCn1c(C)cc(C2=NNC(=NC3CC3)SC2)c1C	2	3	3	90	-6	14	.	.
Nn1c(Cc2ccccc2)nnc1Cc1ccccc1	.	5	-5	.	.	.	.	.
